The values below come from ChEMBL document CHEMBL1128171, “A series of N4-imidoethyl derivatives of 1-(2,3-dihydro-1,4-benzodioxin-5-yl)piperazine as 5-HT1A receptor ligands: synthesis and structure-affinity relationships” (J Med Chem, 1995).

For series [1], the target named is T1, 5-hydroxytryptamine receptor 1A (Rattus norvegicus, UniProt P19327).
T1 sequence (P19327 whole entry): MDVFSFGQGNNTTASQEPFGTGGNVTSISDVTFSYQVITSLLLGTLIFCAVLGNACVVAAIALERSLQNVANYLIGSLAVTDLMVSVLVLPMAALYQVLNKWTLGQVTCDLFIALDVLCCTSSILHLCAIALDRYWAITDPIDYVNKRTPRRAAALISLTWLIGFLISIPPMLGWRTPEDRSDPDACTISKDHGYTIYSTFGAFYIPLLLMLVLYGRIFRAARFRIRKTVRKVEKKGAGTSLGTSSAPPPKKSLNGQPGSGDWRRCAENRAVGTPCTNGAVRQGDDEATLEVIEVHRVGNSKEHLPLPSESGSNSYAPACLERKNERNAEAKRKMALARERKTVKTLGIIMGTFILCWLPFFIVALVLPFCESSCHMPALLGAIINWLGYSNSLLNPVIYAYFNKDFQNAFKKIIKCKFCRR
As to the kind of experiment: Inhibition of [3H]2-(di-N-propylamino)-8-hydroxytetralin binding to 5-HT1A receptor of rat frontal cortex homogenates. It is filed as tissue-based. An outline of the steps:
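Rat frontal cortex homogenates incubated with [3H]-8-OH-DPAT at 37 °C, pH 7.7. Four to six drug concentrations, each in triplicate; three to six assays per value. IC50 for displacement of specific binding converted to Ki by Cheng–Prusoff using radioligand concentration and Kd. Reported as pKi.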

Series [2] can be described thus: Ionisation constant of the compound. It is filed as ADME. The method in brief: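 Potentiometric titration at 37 °C (±1 °C) under nitrogen, using a glass pH electrode calibrated at pH 4, 7 and 9. 30 mg substance in 40 mL 0.1 M KCl in carbonate-free water, 0.002-0.005 M. Titrant 0.05 M NaOH added in 0.05 mL steps. pKa calculated from 5-15 curve points (pre-precipitation only) and averaged.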

Usually Ki stands for the dissociation constant of the complex between target and ligand, obtained from inhibition or displacement. As a reminder, the pKa is the negative logarithm of the acid dissociation constant. Higher therefore signals a group that holds its proton tightly. With `O=C1CCCC(=O)N1CCN1CCN(c2cccc3c2OCCO3)CC1`, the Ki in series [1] is 347 nM. In series [2], this compound returned a pKa of 6.4.
For `CC1(C)CC(=O)N(CCN2CCN(c3cccc4c3OCCO4)CC2)C(=O)C1`, in that order: 4.68 nM and 6.42.
For `Cc1ccc2c(c1)C(=O)N(CCN1CCN(c3cccc4c3OCCO4)CC1)C2=O` the same measures were 4.79 nM and 6.1.
For `CC1CC(=O)N(CCN2CCN(c3cccc4c3OCCO4)CC2)C1=O` (configuration not stated) the same measures were 151 nM and 6.16.
Turning to `O=C1C=CC(=O)N1CCN1CCN(c2cccc3c2OCCO3)CC1`, in series [1], the affinity corresponds to a Ki of 977 nM. Also, in series [2], the pKa came to 5.9.
`O=C1C2CCCCC2C(=O)N1CCN1CCN(c2cccc3c2OCCO3)CC1` (configuration not stated) showed a pKa in series [2] of 6.07.
Turning to `CC1=CC(=O)N(CCN2CCN(c3cccc4c3OCCO4)CC2)C1=O`, the Ki in series [1] was 63.1 nM. The compound also returned a pKa in series [2] of 6.3.
For `O=C1CCC(=O)N1CCN1CCN(c2cccc3c2OCCO3)CC1` the same measures were 110 nM and 6.16.
For `O=C1C2CC=CCC2C(=O)N1CCN1CCN(c2cccc3c2OCCO3)CC1` (configuration not stated), in that order: 10 nM and 6.05.
For `O=C1C2=C(CCCC2)C(=O)N1CCN1CCN(c2cccc3c2OCCO3)CC1` the same measures were 6.46 nM and 6.3.
For `O=C1CC2(CCCC2)CC(=O)N1CCN1CCN(c2cccc3c2OCCO3)CC1`, the Ki in series [1] is 0.708 nM. This compound also yielded a pKa in series [2] of 6.51.
With `O=C1c2ccccc2C(=O)N1CCN1CCN(c2cccc3c2OCCO3)CC1`, affinity in series [1] was put at a Ki of 32.4 nM.
